Published values from different studies.
TMEM97: Sigma intracellular receptor 2 (TMEM97, Homo sapiens, UniProt Q5BJF2)
Serine protease HTRA1 S328A: Serine protease HTRA1 (Homo sapiens, UniProt Q92743, S328A)
tspO: tspO (Cereibacter sphaeroides, UniProt Q9RFC8)

O=c1c(O)c(-c2ccc(O)c(O)c2)oc2cc(O)ccc12 — Kd (Ribosomal protein S6 kinase beta-1 (RPS6KB1, Homo sapiens, UniProt P23443); cell-free assay, competition with immobilised ligand): 0.94 µM
Cc1c2ccncc2c(C)c2c1[nH]c1ccccc12 — Ki (TMEM97; ligand displacement, radioligand): > 10 µM
CC(C)C[C@H](NC(=O)[C@H](CO)NC(=O)[C@H](CCC(=O)O)NC(=O)[C@@H](NC(=O)[C@H](CC(C)C)NC(=O)[C@H](CC(=O)O)NC(=O)[C@H](CC(=O)O)NC(=O)[C@H](CC(=O)O)NC(=O)[C@@H](NC(=O)[C@H](Cc1c[nH]c2ccccc12)NC(=O)[C@@H](N)CCC(=O)O)[C@@H](C)O)C(C)C)C(=O)O — Kd (Serine protease HTRA1 S328A; binding, ITC; pH 8): 39.7 µM
COc1cc2c(cc1OC)CN(CCc1ccc(NC(=O)c3cc(OC)c(OC)cc3NC(=O)c3cnc4ccccc4c3)cc1)CC2 — Ki (TMEM97; ligand displacement, radioligand): 0.0178 µM
CC[C@H](C)[C@H](NC(=O)[C@H](Cc1c[nH]c2ccccc12)NC(=O)[C@H](C)NC(=O)[C@H](C)NC(=O)[C@H](Cc1ccc(O)cc1)NC(=O)[C@@H](N)CO)C(=O)N[C@@H](CC(=O)O)C(=O)N[C@@H](CO)C(=O)N[C@H](C(=O)N[C@@H](CC(C)C)C(=O)N[C@@H](C)C(=O)O)C(C)C — Kd (Serine protease HTRA1 S328A; binding, ITC; pH 8): 3.9 µM
Cc1cc2c(C(C)C)c(O)c(O)c(C=O)c2c(O)c1-c1c(C)cc2c(C(C)C)c(O)c(O)c(C=O)c2c1O — Kd (tspO; binding, fluorescence): 6 µM
CC(C)C[C@H](NC(=O)[C@H](CC(=O)O)NC(=O)[C@H](CC(=O)O)NC(=O)[C@H](CC(=O)O)NC(=O)[C@@H](NC(=O)[C@H](Cc1c[nH]c2ccccc12)NC(=O)[C@@H](N)CCC(=O)O)[C@@H](C)O)C(=O)N[C@@H](CO)C(=O)N[C@H](C(=O)N[C@@H](CC(C)C)C(=O)N[C@@H](C)C(=O)O)C(C)C — Kd (Serine protease HTRA1 S328A; binding, ITC; pH 8): 20.5 µM
NC[C@@H]1[C@H]2CN3C(=O)c4cccn4[C@@H]4NC(N)=N[C@@]43[C@@H]2[C@]2(N=C(N)N[C@H]2O)[C@H]1Cl (racemic) — IC50 (Proteasome subunit beta type-8, chymotrypsin-like site (PSMB8, Homo sapiens, UniProt P28062); enzyme activity, inhibitor): 4.8 µM
CC[C@H](C)[C@H](NC(=O)[C@H](Cc1ccccc1)NC(=O)[C@H](CC(=O)O)NC(=O)[C@H](CCCNC(=N)N)NC(=O)[C@@H](NC(=O)[C@H](C)NC(=O)[C@H](CC(C)C)NC(=O)[C@H](CC(N)=O)NC(=O)[C@H](CC(=O)O)NC(=O)[C@H](CC(C)C)NC(=O)[C@@H](NC(=O)[C@@H](NC(=O)[C@H](CO)NC(=O)[C@H](CCSC)NC(=O)[C@H](CCC(=O)O)NC(=O)[C@H](CC(=O)O)NC(=O)[C@H](CO)NC(=O)[C@H](Cc1ccccc1)NC(=O)[C@H](CO)NC(=O)CNC(=O)[C@H](CC(=O)O)NC(=O)[C@H](C)NC(=O)[C@@H](N)Cc1c[nH]cn1)[C@@H](C)O)[C@@H](C)CC)[C@@H](C)O)C(=O)N[C@@H](CC(N)=O)C(=O)N[C@@H](Cc1c[nH]c2ccccc12)C(=O)N[C@@H](CC(C)C)C(=O)N[C@H](C(=O)N[C@@H](CCC(N)=O)C(=O)N[C@H](C(=O)N[C@@H](CCCCN)C(=O)N[C@H](C(=O)N[C@H](C(=O)N[C@@H](CC(=O)O)C(=O)O)[C@@H](C)O)[C@@H](C)CC)[C@@H](C)O)[C@@H](C)CC — EC50 (Glucagon receptor (GCGR, Homo sapiens, UniProt P47871); reporter gene, agonist, luciferase): > 1 µM
Cc1cccc(CN2CCN(C(c3ccccc3)c3ccc(Cl)cc3)CC2)c1 (centres unmarked) — Ki (TMEM97; ligand displacement, radioligand): > 10 µM
CC(C)C[C@H](NC(=O)[C@H](Cc1ccccc1)NC(=O)c1cnccn1)B(O)O — IC50 (Dipeptidyl peptidase 2 (Homo sapiens, UniProt Q9UHL4); enzyme activity, inhibitor): 8.5 µM
CC(C)(C)[C@]1(O)CCN2C[C@@H]3c4ccccc4CCc4cccc(c43)[C@H]2C1 — Ki (TMEM97; ligand displacement, radioligand): 4.79 µM
CC[C@H](C)[C@H](NC(=O)[C@H](C)NC(=O)[C@H](CCCNC(=N)N)NC(=O)[C@H](CC(C)C)NC(=O)[C@@H](N)Cc1ccccc1)C(=O)N[C@@H](CCCNC(=N)N)C(=O)N1CCC[C@H]1C(=O)N[C@@H](CCCCN)C(=O)O — IC50 (B1 bradykinin receptor (Rattus norvegicus, UniProt P97583); ligand displacement, radioligand; cell membranes): 0.74 µM
OCCN1CCN(CCCN2c3ccccc3C=Cc3ccccc32)CC1 — Ki (TMEM97; ligand displacement, radioligand): 0.126 µM
COc1cc(Nc2ncc(F)c(Nc3ccc4c(n3)NC(=O)C(C)(C)O4)n2)cc(OC)c1OC — IC50 (UDP-glucuronosyltransferase 1A1 (UGT1A1, Homo sapiens, UniProt P22309); enzyme activity, inhibitor): 0.158 µM
CC(C)C[C@H](NC(=O)CNC(=O)[C@H](C)NC(=O)c1ccc(S(=O)(=O)NC[C@H]2O[C@@H](C)[C@@H](O)[C@@H](O)[C@@H]2O)cc1)C(=O)N[C@@H](C)C(=O)N[C@H]1CCN(c2cc3c(cc2F)c(=O)c(C(=O)O)cn3C2CC2)C1 — Ki (Fucose-binding lectin PA-IIL (lecB, Pseudomonas aeruginosa, UniProt Q9HYN5); ligand displacement, FP): 1.43 µM
C=CC1=C(C)/C(=C/c2[nH]c(Cc3[nH]c(/C=C4\NC(=O)C(C)=C4C=C)c(C)c3CCC(=O)O)c(CCC(=O)O)c2C)NC1=O — Kd (tspO; binding, fluorescence): 4.7 µM
